Data taken from ChEMBL document CHEMBL3232952, “Bisphosphonate prodrugs: synthesis and biological evaluation in HuH7 hepatocarcinoma cells” (Eur J Med Chem, 2014).
The source made the active and inactive calls. The rule behind the calls is not given here.

Columns and labels:
[1] = (§1) Cytotoxicity against human HuH7 cells after 144 hrs by MTT assay; format: functional, cell-based; settings: Huh-7, 144 h
Procedure, shortened: (§2)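 MTT assay. HuH7 cells were seeded at 5x10⁴/well and grown 24 h in complete medium, then switched to 2% FCS medium containing compound (10⁻⁶–10⁻³ M) for 144 h. Cells were washed with PBS, given MTT (2 mg/mL) for 4 h at 37 °C, and formazan was dissolved in DMSO. OD was read at 570 nm. Mean ± SD of three independent experiments.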

[2] = tested on: Huh-7; experiment: as §1; format: functional, cell-based; procedure, shortened: as §2
[3] = tested on: Huh-7; experiment: Cytotoxicity against human HuH7 cells at 1 mM after 144 hrs by MTT assay in presence of IBMX; format: functional, cell-based
Procedure, shortened: (§3)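 MTT viability assay with the cells pretreated with IBMX (1 mM) before compound addition; the pretreatment time is given as 30 min in Methods and 1 h in the legend. Then 144 h exposure in 2% FCS medium, MTT (2 mg/mL) for 4 h at 37 °C, DMSO solubilisation and OD read at 570 nm. Mean ± SD of three independent experiments.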

[4] = Cytotoxicity against human HuH7 cells at 10 uM to 1 mM after 144 hrs by MTT assay; format: functional, Huh-7; procedure, shortened: as §2
[5] = (§4) Antiinvasive activity against human HuH7 cells at 100 uM after 24 hrs by matrigel assay relative to control; format: functional, Huh-7
Procedure, shortened: (§5)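 Boyden chambers with 8 µm-pore filters coated with Matrigel. 2.5 × 10⁵ HuH7 cells were seeded in the upper well with 100 µM compound. HGF (20 ng/mL) in the lower chamber served as chemoattractant. After 24 h, non-invaded cells were wiped off, and filters were methanol-fixed and haematoxylin-stained. Cells on the lower surface were counted in 10 fields, expressed as % of control; mean ± SD of three independent experiments.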

[6] = Cytotoxicity against human HuH7 cells at 250 uM after 144 hrs by MTT assay; format: functional; settings: Huh-7, 144 h; procedure, shortened: as §2
[7] = Antimigratory activity against human HuH7 cells at 100 uM after 24 hrs relative to control; format: functional; settings: Huh-7, 24 h
Procedure, shortened: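 Migration chambers with the insert undersides coated overnight at 4 °C with fibronectin (100 µg/mL). 2.5 × 10⁵ HuH7 cells were placed in the upper chamber with 100 µM compound, with HGF (20 ng/mL) in the lower chamber. After 24 h, non-migrated cells were scraped off, and cells on the lower face were fixed, stained and counted. Results are % of control set at 100%; triplicate.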

[8] = tested on: Huh-7; experiment: Cytotoxicity against human HuH7 cells at 400 uM after 144 hrs by MTT assay in presence of IBMX; format: functional, cell-based
Procedure, shortened: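 HuH7 cells pretreated with IBMX (1 mM) before bisphosphonate was added. Cells were seeded at 5x10⁴ cells/well and held 24 h in complete medium, then exposed 144 h to compound in 2% FCS medium. Read-out by MTT (2 mg/mL, 4 h, 37 °C), DMSO solubilisation, OD 570 nm. Mean ± SD of three independent experiments.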

[9] = Cell cycle arrest in human HuH7 cells assessed as accumulation at G1 phase after 144 hrs by […]propidium iodide staining-based FACS analysis; format: functional; settings: Huh-7
[10] = tested on: Huh-7; experiment: Induction of apoptosis in human HuH7 cells after 144 hrs by Annexin V/propidium iodide staining-based FACS analysis; format: functional, cell-based
Procedure, shortened: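 HuH7 cells were exposed to compound for 144 h, then treated and untreated cells were stained with Annexin V and PI. Flow cytometry scored early apoptosis as Ann V⁺/PI⁻ and late apoptosis as Ann V⁺/PI⁺.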

[11] = Cytotoxicity against human HuH7 cells at 1 mM after 144 hrs by MTT assay; format: cell-based; settings: huh-7, 144 h, 1000 µM
Procedure, shortened: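 HuH7 cells plated at 5x10⁴ cells/well in complete medium for 24 h, then switched to 2% FCS medium with bisphosphonate (10^-6 to 10^-3 M range) for 144 h. PBS wash, then MTT (2 mg/mL) 4 h at 37 °C, formazan dissolved in DMSO, OD read at 570 nm. Mean ± SD of three independent experiments.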

[12] = Drug metabolism in human HuH7 cell extract assessed as phosphorylated metabolite formation by measuring [31P] NMR chemical shift at 0.5 mM after 5 days by [31P]NMR spectroscopy; format: ADME, cell-based; settings: huh-7, 120 h, 500 µM
[13] = Stability of the compound in cell culture medium assessed as [31P] NMR chemical shift after 3 days by [31P]NMR spectroscopy; format: physicochemical; settings: 72 h
[14] = tested on: Huh-7; experiment: as §4; format: functional; procedure, shortened: as §5
[15] = tested on: Serum; experiment: Stability in human serum assessed as [31P] NMR chemical shift after 3 days by [31P]NMR spectroscopy; format: ADME, cell-free; settings: 72 h
[16] = Stability of the compound in D2O assessed as [31P] NMR chemical shift after 1 day by [31P]NMR spectroscopy; format: physicochemical; settings: 24 h
[17] = Stability of the compound in D2O assessed as [31P] NMR chemical shift after 5 days by [31P]NMR spectroscopy; format: physicochemical; settings: 120 h
[18] = Stability of the compound in D2O assessed as [31P] NMR chemical shift after 3 days by [31P]NMR spectroscopy; format: physicochemical; settings: 72 h
[19] = Stability of the compound in cell culture medium assessed as [31P] NMR chemical shift after 5 days by [31P]NMR spectroscopy; format: physicochemical; settings: 120 h
[20] = tested on: Serum; experiment: Stability in human serum assessed as [31P] NMR chemical shift after 1 day by [31P]NMR spectroscopy; format: ADME, cell-free; settings: 24 h
[21] = Stability in human HuH7 cell extract assessed as compound remaining by measuring [31P] NMR chemical shift at 0.5 mM after 5 days by [31P]NMR spectroscopy; format: ADME, cell-based; settings: huh-7, 120 h, 500 µM
[22] = tested on: Huh-7; experiment: Cytotoxicity against human HuH7 cells at 125 uM after 144 hrs by MTT assay in presence of IBMX; format: functional, cell-based; procedure, shortened: as §3
[23] = tested on: Serum; experiment: Stability in human serum assessed as [31P] NMR chemical shift after 5 days by [31P]NMR spectroscopy; format: ADME, cell-free; settings: 120 h
[24] = Stability of the compound in cell culture medium assessed as [31P] NMR chemical shift after 1 day by [31P]NMR spectroscopy; format: physicochemical; settings: 24 h

O=P(O)(Oc1ccccc1)C(O)(c1ccccc1)P(=O)(O)Oc1ccccc1 (stereo not given)
IC50 [1]: 555 µM
inhibition [2]: Dose-dependent effect
Activity [3]: inactive

COP(=O)(O)C(O)(c1ccc(Br)cc1)P(=O)(O)OC (stereo not given)
inhibition (INH) [4]: 15%

O.O=P(O)(O)C(O)(Cn1ccnc1)P(=O)(O)O [ZOLEDRONIC ACID]
Activity [5]: 54%
inhibition at 250 µM [6]: 80%
inhibition at 100 µM [7]: 72%
IC50 [1]: 60 µM

O=P(O)(O)C(O)(c1ccc(Br)cc1)P(=O)(O)Oc1ccccc1 (stereo not given)
inhibition at 250 µM [6]: 80%
IC50 [1]: 100 µM
inhibition [2]: Dose-dependent effect

O=P(O)(O)C(O)(c1ccccc1)P(=O)(O)O
inhibition (INH) [4]: 15%
Activity [3]: Active

O=P(O)(O)C(O)(c1ccc(Br)cc1)P(=O)(O)O
Activity [5]: 40%
Activity [8]: Active
Activity [9]: 58%
inhibition at 100 µM [7]: 95%
IC50 [1]: 440 µM
inhibition [2]: Dose-dependent effect
Activity [10]: Active

CC(C)Cn1c(=O)n(C)c(=O)c2[nH]cnc21 [ISOBUTYLMETHYLXANTHINE]
Activity [11]: Non-toxic

O=P(O)(Oc1ccccc1)C(O)(c1ccc(Br)cc1)P(=O)(O)Oc1ccccc1 (stereo not given)
Drug metabolism [12]: metabolite_detected
Stability [13]: 12.83 ppm
Activity [14]: inactive
Stability [15]: 12.65 ppm
Stability [16]: 12.8 ppm
Stability [17]: 12.8 ppm
inhibition at 250 µM [6]: 80%
Stability [18]: 12.78 ppm
Stability [19]: 12.83 ppm
Activity [9]: 58%
Stability [20]: 12.85 ppm
inhibition at 100 µM [7]: 68%
Stability [21]: 12.09 ppm
IC50 [1]: 125 µM
inhibition [2]: Dose-dependent effect
Activity [22]: inactive
Activity [10]: Active
Stability [23]: 12.8 ppm
Stability [24]: 12.85 ppm
